A word on the IC50: it is the midpoint of a concentration-inhibition curve. Broadly, the MIC is the least concentration at which growth counts as inhibited. Usually MFC stands for the lowest tested concentration that kills the fungus rather than only halting it.

SMILES strings stand for the structures. Where only a bound is given, the exact number is not on record here.

Consider 20 compounds from ChEMBL document CHEMBL1641580, “Identification of 3-phenylaminoquinolinium and 3-phenylaminopyridinium salts as new agents against opportunistic fungal pathogens” (Bioorg Med Chem, 2011).

Data set [1] has as its system Aspergillus fumigatus. The data set can be described thus: Antifungal activity against Aspergillus fumigatus ATCC 90906 assessed as inhibition of fungal growth by alamar blue assay. Format: functional, organism-based. Summed up:
(§1)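 Broth microdilution modified from NCCLS. DMSO stocks serially diluted in saline and plated in duplicate. Inoculum set by 0.5 McFarland standard. Media: C. albicans in SDB or RPMI 1640; C. neoformans in SDB; A. fumigatus in RPMI-1640 + 5% Alamar Blue. Highest final concentration 20 µg/mL. Plates read before and after incubation by fluorescence 544ex/590em (A. fumigatus) or OD 630 nm. IC50 from percent growth vs concentration.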
(Resazurin is reduced to fluorescent resorufin, in cell work by metabolically active cells.)

The test system of data set [2] is Cryptococcus neoformans. The data set can be described thus: Antifungal activity against Cryptococcus neoformans ATCC 90113 by microscopy. Format: functional. In a few lines: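 Modified NCCLS microdilution. Samples in DMSO serially diluted in saline and tested in duplicate against inocula standardized to 0.5 McFarland. Highest final concentration 20 µg/mL. MIC read visually as the lowest concentration with no detectable growth (for Alamar Blue wells, no blue-to-pink change).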

Data set [3] concerns Candida albicans. The data set can be described thus: Antifungal activity against Candida albicans ATCC 90028 by microscopy. Format: functional. In a few lines:
(§2)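 Modified NCCLS microdilution. Samples in DMSO serially diluted in saline and tested in duplicate against inocula standardized to 0.5 McFarland. Broths: C. albicans SDB or RPMI 1640; C. neoformans SDB; A. fumigatus YM broth. Highest final concentration 20 µg/mL. MIC read visually as the lowest concentration with no detectable growth (for Alamar Blue wells, no blue-to-pink change).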

Data set [4] in a line: Cytotoxicity against african green monkey Vero cells after 48 hrs by neutral red assay. Type of data set: cell-based. The conditions noted are these: chlorocebus sabaeus, read-out: TC50. In a few lines: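 Vero kidney fibroblasts seeded at 25,000 cells/well and grown 24 h, then exposed to samples up to 20 µg/ml for 48 h. Viable cells measured by neutral red assay. IC50 taken from growth-inhibition vs concentration curves. DMSO served as vehicle control.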

The subject of data set [5] is Candida albicans. The experiment in a line: Antifungal activity against Candida albicans ATCC 90028 assessed as inhibition of fungal growth by alamar blue assay. Type of data set: functional, organism-based. In a few lines: as §1
Data set [6] concerns Cryptococcus neoformans. The data set can be described thus: Antifungal activity against Cryptococcus neoformans ATCC 90113 assessed as inhibition of fungal growth by alamar blue assay. Format: functional, organism-based. Summed up: as §1
Data set [7] has as its system Cryptococcus neoformans. The experiment in a line: Fungicidal activity against Cryptococcus neoformans ATCC 90113. Format: functional.
The subject of data set [8] is Aspergillus fumigatus. The experiment in a line: Fungicidal activity against Aspergillus fumigatus ATCC 90906. Format: functional.
The test system of data set [9] is Aspergillus fumigatus. The data set can be described thus: Antifungal activity against Aspergillus fumigatus ATCC 90906 by microscopy. Format: functional. In a few lines: as §2
Data set [10] deals with Candida albicans. The data set can be described thus: Fungicidal activity against Candida albicans ATCC 90028. Format: functional.
[11] abbreviates: Aspergillus fumigatus, ATCC 90906, read-out: IC50.

For the compound `Clc1ccc(Nc2cc3ccccc3[n+](CCCCCC3CCCCC3)c2)cc1.[I-]`, the half-maximal inhibitory concentration (IC50) entry was “Not Active” in data set [1], 2 µg/mL in [5] and 1 µg/mL in data set [6]. For the same compound, the MIC is 1.6 µg/mL in data set [2] and greater than 20 µg/mL in data set [3]. The CC50 at 48 h in data set [4] is greater than 10 µg/mL. The same compound returned an MFC in data set [7] greater than 20 µg/mL.

As for `C[n+]1cccc(N(CCCCCC2CCCCC2)c2ccccc2Cl)c1.[I-]`, the figures for the 50% inhibitory concentration (IC50) in [1] (setting [11]), in data set [5] and in data set [6] were 18 µg/mL, 2.8 µg/mL and 2 µg/mL, respectively. Further, the figures for the minimal inhibitory concentration (MIC) in data set [2], in data set [9] and in data set [3] were 2.5 µg/mL, greater than 20 µg/mL and 5 µg/mL, respectively. Besides, the minimum fungicidal concentration (MFC) in data set [8] is greater than 20 µg/mL; in [7], 2.5 µg/mL; in data set [10], 5 µg/mL.

With `Clc1cccc(Nc2cc3ccccc3[n+](CCCCCC3CCCCC3)c2)c1.[I-]`, the half-maximal inhibitory concentration (IC50) in data set [1] (setting [11]) was 3.5 µg/mL; in data set [5], 2 µg/mL; in [6] it was 2 µg/mL. Also, the values for the MIC in data set [2], in data set [9] and in data set [3] were 3.1 µg/mL, 6.3 µg/mL and 6.3 µg/mL, respectively. For the same compound, the figures for the MFC in data set [8], in [7] and in data set [10] were greater than 20 µg/mL, 50 µg/mL and 13 µg/mL, respectively. Besides, in data set [4], the CC50 at 48 h was greater than 10 µg/mL.

As to `CSc1ccc(N(CCCCCC2CCCCC2)c2ccc[n+](C)c2)cc1.[I-]`, the IC50 in [1] (setting [11]) came to 6.4 µg/mL; in data set [5] it was 2 µg/mL; in data set [6] it was 1.2 µg/mL. For the same compound, the minimum inhibitory concentration (MIC) in data set [2] was determined as 1.3 µg/mL; in data set [9], 10 µg/mL; in data set [3], 5 µg/mL. Further, the MFC in data set [8] came out at 10 µg/mL; in [7], 2.5 µg/mL; in [10], 10 µg/mL. In addition, the CC50 at 48 h in [4] was greater than 10 µg/mL.

Consider `C[n+]1cc(N(CCCCCC2CCCCC2)c2ccccc2Cl)cc2ccccc21.[I-]`, for which the IC50 in [1] (setting [11]) was 3.1 µg/mL; in data set [5] it was 0.63 µg/mL; in [6], 0.2 µg/mL. Moreover, the MIC was determined as 0.3 µg/mL in [2], 5 µg/mL in data set [9] and 1.3 µg/mL in [3]. Further, the minimum fungicidal concentration (MFC) stood at 20 µg/mL in data set [8], 0.6 µg/mL in data set [7] and 1.3 µg/mL in [10].

Regarding `C[n+]1c2ccccc2cc2[nH]c3ccc(Cl)cc3c21.[I-]`, the concentration for half-maximal inhibition (IC50) in data set [1] (setting [11]) was greater than 20 µg/mL; in data set [5], 4.5 µg/mL; in data set [6], 15 µg/mL. In addition, the minimal inhibitory concentration (MIC) in data set [2] and in [3] was greater than 20 µg/mL each time. In addition, the CC50 at 48 h in data set [4] is 1.5 µg/mL.

On to `C[n+]1cccc(N(CCCCCC2CCCCC2)c2cccc(C(F)(F)F)c2)c1.[I-]`, for which the IC50 in [1] (setting [11]) is 1.5 µg/mL; in data set [5], 3 µg/mL; in data set [6] it was 1.5 µg/mL. Also, the MIC in data set [2] was determined as 2.5 µg/mL; in data set [9], 2.5 µg/mL; in data set [3], 5 µg/mL. Moreover, the MFC in [8] was found to be 10 µg/mL; in data set [7], 5 µg/mL; in [10], 20 µg/mL. Also, the CC50 at 48 h in data set [4] is greater than 10 µg/mL.

In the case of `Cc1ccc(N(CCCCCC2CCCCC2)c2ccc[n+](C)c2)cc1.[I-]`, the IC50 in data set [1] (setting [11]), in [5] and in data set [6] was 1.5 µg/mL each time. Moreover, the figures for the MIC in data set [2], in [9] and in data set [3] were 2.5 µg/mL, 5 µg/mL and 2.5 µg/mL, respectively. Also, the MFC was 5 µg/mL in data set [8], 5 µg/mL in data set [7] and 10 µg/mL in [10]. The CC50 at 48 h in data set [4] is greater than 10 µg/mL.

`C[n+]1c2ccc(Cl)cc2cc2c1c1ccccc1n2CCCCCC1CCCCC1.[I-]`: the figures for the MIC in data set [2], in data set [9] and in data set [3] were 2.5 µg/mL, 1.3 µg/mL and 1.3 µg/mL, respectively. Besides, the results for the MFC in data set [8], in data set [7] and in data set [10] were greater than 20 µg/mL, 10 µg/mL and greater than 20 µg/mL, respectively. In addition, in data set [4], the CC50 at 48 h was found to be 1.4 µg/mL. The half-maximal inhibitory concentration (IC50) came to 0.6 µg/mL in [5] and 0.9 µg/mL in data set [6].

As to `C[n+]1c2ccccc2cc2[nH]c3ccc(Br)cc3c21.[I-]`, the results for the minimal inhibitory concentration (MIC) in data set [2], in [9] and in data set [3] were 20 µg/mL, 10 µg/mL and greater than 20 µg/mL, respectively. The CC50 at 48 h in [4] is 0.93 µg/mL. Also, the IC50 in data set [5] and in data set [6] was 2.5 µg/mL in each case.

Take `CCc1ccc(N(CCCCCC2CCCCC2)c2ccc[n+](C)c2)cc1.[I-]`: the results for the IC50 in data set [1] (setting [11]), in data set [5] and in data set [6] were 2.7 µg/mL, 1.3 µg/mL and 0.4 µg/mL, respectively. Moreover, the values for the MIC in data set [2], in data set [9] and in [3] were 0.6 µg/mL, 5 µg/mL and 2.5 µg/mL, respectively. Further, the CC50 at 48 h in [4] stood at 10 µg/mL. Also, the MFC in data set [7] and in data set [10] was 5 µg/mL each time.

With `C[n+]1c2cc(Cl)ccc2c(Cl)c2[nH]c3ccccc3c21.[I-]`, the results for the 50% inhibitory concentration (IC50) in data set [1] (setting [11]), in [5] and in data set [6] were greater than 20 µg/mL, 1 µg/mL and 6 µg/mL, respectively. Besides, the MIC in data set [2] and in data set [3] was 10 µg/mL each time. For the same compound, the CC50 at 48 h in data set [4] was 10 µg/mL. Also, the MFC in data set [7] and in [10] was greater than 20 µg/mL in each case.

On to `C[n+]1c2ccccc2cc2[nH]c3c(Cl)cccc3c21.[I-]`, for which the CC50 at 48 h in data set [4] is 3.2 µg/mL. The half-inhibitory concentration (IC50) in [5] and in [6] was greater than 20 µg/mL in each case.

In the case of `C[n+]1cccc(N(CCCCCC2CCCCC2)c2ccc(Cl)cc2)c1.[I-]`, the half-inhibitory concentration (IC50) worked out at 1 µg/mL in [1] (setting [11]), 1.5 µg/mL in data set [5] and 1 µg/mL in data set [6]. Also, the minimal inhibitory concentration (MIC) in data set [2] was 1.6 µg/mL; in data set [9] it was 1.6 µg/mL; in data set [3], 3.1 µg/mL. Also, the CC50 at 48 h in data set [4] is greater than 10 µg/mL.

As to `C[n+]1c2cc(Cl)ccc2cc2[nH]c3ccccc3c21.O=S(=O)([O-])C(F)(F)F`, the IC50 in data set [1] (setting [11]) was greater than 20 µg/mL; in [5] it was 3 µg/mL; in [6] it was 15 µg/mL. The minimum inhibitory concentration (MIC) in data set [2] and in data set [3] was greater than 20 µg/mL in each case. Also, the CC50 at 48 h in data set [4] amounted to 2.1 µg/mL.

As to `C[n+]1c2ccccc2cc2[nH]c3cccc(Cl)c3c21.[I-]`, the IC50 in [1] (setting [11]), in data set [5] and in data set [6] was greater than 20 µg/mL throughout. For the same compound, the CC50 at 48 h in data set [4] was greater than 4.7 µg/mL.

Take `C[n+]1c2cccc(Cl)c2cc2[nH]c3ccccc3c21.O=S(=O)([O-])C(F)(F)F`: the IC50 in data set [1] (setting [11]) was greater than 20 µg/mL; in data set [5], 0.6 µg/mL; in data set [6], 7 µg/mL. Moreover, the minimum inhibitory concentration (MIC) in [2] and in data set [3] was greater than 20 µg/mL throughout. The CC50 at 48 h in [4] was found to be 5 µg/mL.

`Cc1ccccc1N(CCCCCC1CCCCC1)c1ccc[n+](C)c1.[I-]`: the IC50 in data set [1] (setting [11]) came out at 19 µg/mL; in data set [5] it was 2.6 µg/mL; in [6], 1.5 µg/mL. Besides, the MIC in [2] is 2.5 µg/mL; in data set [9], greater than 20 µg/mL; in data set [3], 5 µg/mL. The minimum fungicidal concentration (MFC) in data set [8] is greater than 20 µg/mL; in data set [7], 2.5 µg/mL; in [10], 5 µg/mL.

For the compound `[I-].c1ccc(Nc2cc3ccccc3[n+](CCCCCC3CCCCC3)c2)cc1`, the values for the IC50 in data set [1] (setting [11]), in [5] and in data set [6] were 1 µg/mL, 3.5 µg/mL and 1.5 µg/mL, respectively. The figures for the MIC in data set [2], in [9] and in [3] were 2.5 µg/mL, 2.5 µg/mL and 10 µg/mL, respectively. For the same compound, the results for the MFC in [8], in data set [7] and in [10] were 10 µg/mL, 10 µg/mL and greater than 20 µg/mL, respectively.

Regarding `C[n+]1c2ccc(Cl)cc2cc2[nH]c3ccccc3c21.[I-]`, the IC50 came to 10 µg/mL in [1] (setting [11]), 0.5 µg/mL in [5] and 2 µg/mL in [6]. In addition, the minimum inhibitory concentration (MIC) is 5 µg/mL in data set [2], greater than 20 µg/mL in data set [9] and 5.5 µg/mL in data set [3]. Besides, the minimal fungicidal concentration (MFC) in [8], in data set [7] and in data set [10] was greater than 20 µg/mL in each case.
